Usually IC50 stands for the concentration needed to halve the response being measured. A higher IC50 goes with weaker potency.

Sequence of Growth factor receptor-bound protein 2 (P62993 whole entry, the tested form may be a part): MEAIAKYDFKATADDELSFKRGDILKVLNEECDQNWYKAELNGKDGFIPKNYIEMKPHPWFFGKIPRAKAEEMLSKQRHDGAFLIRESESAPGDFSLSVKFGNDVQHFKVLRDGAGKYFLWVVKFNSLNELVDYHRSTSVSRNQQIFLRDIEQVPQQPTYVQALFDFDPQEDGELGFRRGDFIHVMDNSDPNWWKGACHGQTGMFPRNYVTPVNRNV

This test has as its target Growth factor receptor-bound protein 2 (Homo sapiens, UniProt P62993). The test is described as follows: Inhibition of Growth factor receptor bound protein 2 binding by ELISA assay method. The method in brief:
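Recombinant purified Grb2 SH2-GST fusion protein preincubated with serial inhibitor dilutions, then added to wells coated overnight with biotinylated Shc-derived phosphopeptide (20 ng/mL); blocking with 5% BSA in TBS, washes with 0.1% BSA/TBS. Bound protein detected with anti-GST antibody plus alkaline phosphatase-conjugated goat anti-mouse antibody, p-nitrophenyl phosphate colorimetric read-out. IC50 from serial dilutions, each concentration in triplicate.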
In the case of `NC(=O)C[C@H](NC(=O)C1(NC(=O)[C@H](Cc2ccc(OC(C(=O)O)C(=O)O)cc2)NC(=O)C(=O)O)CCCCC1)C(=O)NCCCc1cccc2ccccc12`, the IC50 amounted to 1.1 µM.

In the case of `CC(=O)N[C@@H](Cc1ccc(OCC(=O)O)cc1)C(=O)NC1(C(=O)N[C@@H](CC(N)=O)C(=O)NCCCc2cccc3ccccc23)CCCCC1`, the IC50 came out at 68 µM. Compared with the last compound, the IC50 is about 62-fold higher.

For `NC(=O)C[C@H](NC(=O)C1(NC(=O)[C@H](Cc2ccc(OCC(=O)O)cc2)NC(=O)C(=O)O)CCCCC1)C(=O)NCCCc1cccc2ccccc12`, the IC50 is 19 µM.

`CC(=O)N[C@@H](Cc1ccc(CP(=O)(O)O)cc1)C(=O)NC1(C(=O)N[C@@H](CC(N)=O)C(=O)NCCCc2cccc3ccccc23)CCCCC1` yielded an IC50 of 0.02 µM.

In the case of `Cc1ccc2c(ccn2CCCNC(=O)[C@H](CC(N)=O)NC(=O)C2(NC(=O)[C@H](Cc3ccc(C(C(=O)O)C(=O)O)cc3)NC(=O)C(=O)O)CCCCC2)c1`, the IC50 was 0.008 µM.

`NC(=O)C[C@H](NC(=O)C1(NC(=O)[C@H](Cc2ccc(C(C(=O)O)C(=O)O)cc2)NC(=O)C(=O)O)CCCCC1)C(=O)NCCCc1cccc2ccccc12`: the IC50 turned out to be 0.07 µM.

Consider `NC(=O)C[C@H](NC(=O)C1(NC(=O)[C@H](Cc2ccc(C(F)(C(=O)O)C(=O)O)cc2)NC(=O)C(=O)O)CCCCC1)C(=O)NCCCc1cccc2ccccc12`, for which the IC50 is 0.17 µM.

The compound `NC(=O)C[C@H](NC(=O)C1(NC(=O)[C@H](Cc2ccc(CC(=O)O)cc2)NC(=O)C(=O)O)CCCCC1)C(=O)NCCCc1cccc2ccccc12` gave an IC50 of 1 µM.

Regarding `CC(=O)N[C@@H](Cc1ccc(OC(C(=O)O)C(=O)O)cc1)C(=O)NC1(C(=O)N[C@@H](CC(N)=O)C(=O)NCCCc2cccc3ccccc23)CCCCC1`, the IC50 turned out to be 2.75 µM.

The compound `CC(=O)N[C@@H](Cc1ccc(C(C(=O)O)C(=O)O)cc1)C(=O)NC1(C(=O)N[C@@H](CC(N)=O)C(=O)NCCCc2cccc3ccccc23)CCCCC1` gave an IC50 of 0.16 µM.

For the compound `CC(=O)N[C@@H](Cc1ccc(CC(=O)O)cc1)C(=O)NC1(C(=O)N[C@@H](CC(N)=O)C(=O)NCCCc2cccc3ccccc23)CCCCC1`, the IC50 came out at 6.4 µM.

In the case of `Cc1ccc2c(ccn2CCCNC(=O)[C@H](CC(N)=O)NC(=O)C2(NC(=O)[C@H](Cc3ccc(CP(=O)(O)O)cc3)NC(=O)C(=O)O)CCCCC2)c1`, the IC50 was 0.002 µM.

`CC(=O)N[C@@H](Cc1ccc(C(C(=O)O)C(=O)O)cc1)C(=O)NC1(C(=O)N[C@@H](CC(N)=O)C(=O)NCCCn2ccc3cc(C)ccc32)CCCCC1` registered an IC50 of 0.012 µM.

In turn, `CC(=O)N[C@@H](Cc1ccc(C(F)(C(=O)O)C(=O)O)cc1)C(=O)NC1(C(=O)N[C@@H](CC(N)=O)C(=O)NCCCc2cccc3ccccc23)CCCCC1` gave an IC50 of 0.68 µM.

For `NC(=O)C[C@H](NC(=O)C1(NC(=O)[C@H](Cc2ccc(CP(=O)(O)O)cc2)NC(=O)C(=O)O)CCCCC1)C(=O)NCCCc1cccc2ccccc12`, the IC50 worked out at 0.05 µM. Against the preceding compound, the IC50 is about 14-fold lower.

On to `CC(=O)N[C@@H](Cc1ccc(CP(=O)(O)O)cc1)C(=O)NC1(C(=O)N[C@@H](CC(N)=O)C(=O)NCCCn2ccc3cc(C)ccc32)CCCCC1`, for which the IC50 turned out to be 0.004 µM.
